Assay results reported in ChEMBL document CHEMBL1131142 (J Med Chem, 1998).
Activity calls are given as the source filed them. No cut-off for these calls is given here.

Tests used:
Rattus norvegicus [1] = assay: Tested in vivo for inhibition of sorbital accumulation in the sciatic nerve of streptozotocin- induced diabetic rat; % Inhibition at 30 mg/kg; type: functional
[2] = biological target: Aldo-keto reductase family 1 member B1 (Sus scrofa, UniProt P80276); assay: In vitro inhibitory activity against aldose reductase in porcine lens.
Procedure, shortened: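 Partially purified porcine lens AR: lens homogenate in 250 mM phosphate pH 7.4 with 2 mM mercaptoethanol, 20000g supernatant, 40-60% ammonium sulfate cut. Assay mix: 100 mM phosphate pH 6.5, 0.2 mM NADPH, 1.5 mM DL-glyceraldehyde, 0.4 M Li2SO4, 7.0 mU/mL enzyme; 37 °C; A340 decrease over 1 min. IC50 read graphically from log concentration-inhibition curve.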

Rattus norvegicus [3] = assay: Tested in vivo for inhibition of sorbital accumulation in the sciatic nerve of streptozotocin- induced diabetic rat; % Inhibition at 100 mg/kg; type: functional
Rattus norvegicus [4] = species: Rattus norvegicus; assay: Dose required for inhibition of sorbital accumulation in the sciatic nerve of streptozotocin- induced diabetic rat.; type: functional
Procedure, shortened: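 Oral dosing of streptozotocin-diabetic rats once daily for 5 days; sciatic nerve taken 4 h after final dose. Nerve sorbitol assayed fluorometrically via sorbitol dehydrogenase-generated NADH (ex 365/em 430 nm).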

Rattus norvegicus [5] = assay: Tested in vivo for inhibition of sorbital accumulation in the sciatic nerve of streptozotocin- induced diabetic rat;NS=No significant inhibition at 100 mg/kg; type: functional, organism-based; set-up: dose 100 mg/kg
Rattus norvegicus [6] = assay: Compound tested in vivo for inhibition of sorbital accumulation in the sciatic nerve of streptozotocin- induced diabetic rat; No significant inhibition at 30 mg/kg; type: functional, organism-based; set-up: dose 30 mg/kg
Rattus norvegicus [7] = assay: Compound tested in vivo for inhibition of sorbital accumulation in the sciatic nerve of streptozotocin- induced diabetic rat; No significant inhibition at 1 mg/kg; type: functional, organism-based; set-up: dose 1 mg/kg
Rattus norvegicus [8] = assay: Compound tested for inhibition of sorbital accumulation in the sciatic nerve of streptozotocin- induced diabetic rat; % Inhibition at 1 mg/kg; type: functional
Rattus norvegicus [9] = assay: Compound tested in vivo for inhibition of sorbital accumulation in the sciatic nerve of streptozotocin- induced diabetic rat; % Inhibition at 1 mg/Kg; type: functional
Rattus norvegicus [10] = assay: Compound tested in vivo for inhibition of sorbital accumulation in the sciatic nerve of streptozotocin- induced diabetic rat at 100 mg/kg; type: functional
Rattus norvegicus [11] = assay: Compound tested in vivo for inhibition of sorbital accumulation in the sciatic nerve of streptozotocin- induced diabetic rat; No significant inhibition at 100 mg/kg; type: functional, organism-based; set-up: dose 100 mg/kg

O=C1CC2(C(=O)N1)C(=O)N(Cc1ccccc1)C(=O)c1cccn12 (configuration not stated)
inhibition in vivo at 30 mg/kg (Rattus norvegicus [1]): 69.1%

O=C(O)CC1C(=O)NC(=O)c2cccn21 (configuration not stated)
IC50 [2]: > 10000 nM
inhibition in vivo at 100 mg/kg (Rattus norvegicus [3]): 12.5%

O=C1CC2(C(=O)N1)C(=O)N(Cc1ccc(F)cc1F)C(=O)c1cccn12 (configuration not stated)
ED50 (Rattus norvegicus [4]): 5.4 mg/kg/day
inhibition in vivo at 30 mg/kg (Rattus norvegicus [1]): 98%

COC(=O)CN(C)C(=O)c1ccc[nH]1
IC50 [2]: > 10000 nM
inhibition in vivo at 100 mg/kg (Rattus norvegicus [3]): 38%

CN(CC(=O)O)C(=O)c1ccc[nH]1
IC50 [2]: 5000 nM
inhibition in vivo at 100 mg/kg (Rattus norvegicus [3]): 23.7%

O=C(O)CCC1C(=O)NC(=O)c2cccn21 (configuration not stated)
IC50 [2]: > 10000 nM
inhibition (Rattus norvegicus [5]): inactive

O=C1CC2(C(=O)N1)C(=O)N(CCc1ccccc1)C(=O)c1cccn12 (configuration not stated)
IC50 [2]: 270 nM
inhibition in vivo at 30 mg/kg (Rattus norvegicus [1]): 15.3%

CC(C)N1C(=O)c2cccn2C(CC(=O)O)C1=O (configuration not stated)
IC50 [2]: > 10000 nM
inhibition in vivo at 100 mg/kg (Rattus norvegicus [3]): 12.9%

O=C(O)Cc1nn(Cc2ccc(Br)cc2F)c(=O)c2ccccc12 [PONALRESTAT]
IC50 [2]: 21 nM
ED50 (Rattus norvegicus [4]): 11 mg/kg/day

O=C1CC2(C(=O)N1)C(=O)N(Cc1ccc(Cl)cc1F)C(=O)c1cccn12 (configuration not stated)
ED50 (Rattus norvegicus [4]): 0.74 mg/kg/day
inhibition in vivo at 30 mg/kg (Rattus norvegicus [1]): 110%

COc1ccc(CN2C(=O)c3cccn3C3(CC(=O)NC3=O)C2=O)c(OC)c1 (configuration not stated)
IC50 [2]: 350 nM
inhibition (Rattus norvegicus [6]): inactive

O=C1CC2(C(=O)N1)C(=O)N(Cc1ccc(Cl)cc1)C(=O)c1cccn12 (configuration not stated)
IC50 [2]: 38 nM
ED50 (Rattus norvegicus [4]): 1.5 mg/kg/day
inhibition in vivo at 30 mg/kg (Rattus norvegicus [1]): 105%

O=C1CC2(C(=O)N1)C(=O)N(Cc1cccc(Br)c1)C(=O)c1cccn12 (configuration not stated)
inhibition in vivo at 30 mg/kg (Rattus norvegicus [1]): 102%

O=C1CC2(C(=O)N1)C(=O)N(Cc1ccc(Br)cc1)C(=O)c1cccn12 (configuration not stated)
ED50 (Rattus norvegicus [4]): 0.48 mg/kg/day
inhibition in vivo at 30 mg/kg (Rattus norvegicus [1]): 108%

O=C1CC2(C(=O)N1)C(=O)N(c1ccccc1)C(=O)c1cccn12 (configuration not stated)
IC50 [2]: 200 nM
inhibition in vivo at 30 mg/kg (Rattus norvegicus [1]): 27.2%

O=C1CC2(C(=O)N1)C(=O)N(Cc1ccc(Br)cc1F)C(=O)c1ccc(Br)n12 (configuration not stated)
inhibition (Rattus norvegicus [7]): inactive

O=C1CC2(C(=O)N1)C(=O)N(Cc1ccccc1Cl)C(=O)c1cccn12 (configuration not stated)
IC50 [2]: 37 nM
ED50 (Rattus norvegicus [4]): 5.8 mg/kg/day
inhibition in vivo at 30 mg/kg (Rattus norvegicus [1]): 97%

Nc1ccc(CN2C(=O)c3cccn3C3(CC(=O)NC3=O)C2=O)cc1 (configuration not stated)
IC50 [2]: 140 nM
inhibition in vivo at 30 mg/kg (Rattus norvegicus [1]): 33.4%

COc1ccc(CN2C(=O)c3cccn3C3(CC(=O)NC3=O)C2=O)cc1OC (configuration not stated)
inhibition (Rattus norvegicus [6]): inactive

O=C1CC2(C(=O)N1)C(=O)N(Cc1ccc([N+](=O)[O-])cc1)C(=O)c1cccn12 (configuration not stated)
ED50 (Rattus norvegicus [4]): 10.8 mg/kg/day
inhibition in vivo at 30 mg/kg (Rattus norvegicus [1]): 102%

O=C1CC2(C(=O)N1)C(=O)NC(=O)c1cccn12 (configuration not stated)
IC50 [2]: 630 nM
inhibition in vivo at 30 mg/kg (Rattus norvegicus [1]): 33.2%

O=C1C[C@@]2(C(=O)N1)C(=O)N(Cc1ccc(Br)cc1F)C(=O)c1cccn12
IC50 [2]: 15 nM
ED50 (Rattus norvegicus [4]): 0.18 mg/kg/day

Cc1ccc(CN2C(=O)c3cccn3C3(CC(=O)NC3=O)C2=O)cc1 (configuration not stated)
inhibition in vivo at 30 mg/kg (Rattus norvegicus [1]): 65.8%

O=C1CC2(C(=O)N1)C(=O)N(Cc1ccc(Br)cc1F)C(=O)c1cc(Br)c(Br)n12 (configuration not stated)
IC50 [2]: 52 nM
inhibition (Rattus norvegicus [7]): inactive

CN1C(=O)c2cccn2C(CCC(=O)O)C1=O (configuration not stated)
IC50 [2]: > 10000 nM
inhibition (Rattus norvegicus [5]): inactive

O=C1CC2(C(=O)N1)C(=O)N(Cc1ccc(Cl)c(Cl)c1)C(=O)c1cccn12 (configuration not stated)
ED50 (Rattus norvegicus [4]): 0.6 mg/kg/day
inhibition in vivo at 30 mg/kg (Rattus norvegicus [1]): 112%

CN1CC(=O)n2cccc2C1=O
IC50 [2]: 7500 nM
inhibition in vivo at 100 mg/kg (Rattus norvegicus [3]): 55.7%

O=C1CC2(C(=O)N1)C(=O)N(Cc1ccc(Br)cc1F)C(=O)c1cccn12 (configuration not stated)
IC50 [2]: 45 nM
ED50 (Rattus norvegicus [4]): 0.3 mg/kg/day
inhibition in vivo at 1 mg/kg (Rattus norvegicus [8]): 105%
inhibition in vivo at 30 mg/kg (Rattus norvegicus [1]): 115%

O=C1C[C@]2(C(=O)N1)C(=O)N(Cc1ccc(Br)cc1F)C(=O)c1cccn12
IC50 [2]: 190 nM
ED50 (Rattus norvegicus [4]): > 100 mg/kg/day

CC(=O)c1cc2n(c1)C1(CC(=O)NC1=O)C(=O)N(Cc1ccc(Br)cc1F)C2=O (configuration not stated)
IC50 [2]: 210 nM
inhibition in vivo at 1 mg/kg (Rattus norvegicus [9]): 26.6%

O=C1CC2(C(=O)N1)C(=O)N(Cc1ccc(Br)cc1F)C(=O)c1cc(Br)cn12 (configuration not stated)
inhibition in vivo at 1 mg/kg (Rattus norvegicus [9]): 28.8%

COc1ccc2c(C(=S)N(C)CC(=O)O)cccc2c1C(F)(F)F [TOLRESTAT]
IC50 [2]: 15 nM
ED50 (Rattus norvegicus [4]): 26.7 mg/kg/day

O=C(O)CCC1C(=O)N(Cc2ccc(Cl)c(Cl)c2)C(=O)c2cccn21 (configuration not stated)
IC50 [2]: 132 nM
inhibition in vivo at 100 mg/kg (Rattus norvegicus [10]): 17.2%

O=C1CC2(C(=O)N1)C(=O)N(Cc1ccc(C(F)(F)F)cc1)C(=O)c1cccn12 (configuration not stated)
inhibition in vivo at 30 mg/kg (Rattus norvegicus [1]): 88.4%

O=C(O)CC1C(=O)N(Cc2ccc(Br)cc2F)C(=O)c2cccn21 (configuration not stated)
IC50 [2]: 165 nM
inhibition (Rattus norvegicus [5]): inactive

CN1C(=O)c2cccn2C(CC(=O)O)C1=O (configuration not stated)
IC50 [2]: > 10000 nM
inhibition in vivo at 100 mg/kg (Rattus norvegicus [3]): 12.8%

O=C1CC2(C(=O)N1)C(=O)N(Cc1cccc(Cl)c1)C(=O)c1cccn12 (configuration not stated)
IC50 [2]: 35 nM
ED50 (Rattus norvegicus [4]): 3.8 mg/kg/day
inhibition in vivo at 30 mg/kg (Rattus norvegicus [1]): 99.4%

CN1C(=O)c2cccn2C2(CC(=O)NC2=O)C1=O (configuration not stated)
IC50 [2]: 280 nM
inhibition in vivo at 30 mg/kg (Rattus norvegicus [1]): 51.2%

O=C1CC2(C(=O)N1)C(=O)N(Cc1ccccc1Br)C(=O)c1cccn12 (configuration not stated)
inhibition in vivo at 30 mg/kg (Rattus norvegicus [1]): 82.6%

O=C1CC2(C(=O)N1)C(=O)N(Cc1ccc(Br)cc1F)C(=O)c1ccc(Cl)n12 (configuration not stated)
inhibition in vivo at 1 mg/kg (Rattus norvegicus [9]): 20.2%

O=C1CC2(C(=O)N1)C(=O)N(Cc1ccccc1F)C(=O)c1cccn12 (configuration not stated)
ED50 (Rattus norvegicus [4]): 1.3 mg/kg/day
inhibition in vivo at 30 mg/kg (Rattus norvegicus [1]): 98%

O=C(O)CC1C(=O)N(Cc2ccc(Cl)c(Cl)c2)C(=O)c2cccn21 (configuration not stated)
IC50 [2]: 131 nM
inhibition (Rattus norvegicus [11]): inactive

O=C1CC2(C(=O)N1)C(=O)N(Cc1ccc(Br)cc1F)C(=O)c1cc(Cl)cn12 (configuration not stated)
inhibition in vivo at 1 mg/kg (Rattus norvegicus [9]): 23%

O=C1CC2(C(=O)N1)C(=O)N(Cc1ccc(F)cc1)C(=O)c1cccn12 (configuration not stated)
inhibition in vivo at 30 mg/kg (Rattus norvegicus [1]): 58.8%

COc1ccc(CN2C(=O)c3cccn3C3(CC(=O)NC3=O)C2=O)cc1 (configuration not stated)
inhibition in vivo at 30 mg/kg (Rattus norvegicus [1]): 46.7%

O=C(O)CCC1C(=O)N(Cc2ccc(Br)cc2F)C(=O)c2cccn21 (configuration not stated)
IC50 [2]: 803 nM
inhibition (Rattus norvegicus [5]): inactive

CC(C)N1C(=O)c2cccn2C(CCC(=O)O)C1=O (configuration not stated)
IC50 [2]: > 10000 nM
inhibition (Rattus norvegicus [5]): inactive
